Columns and labels:
[1] = target: T1, Bromodomain-containing protein 4 (Homo sapiens, UniProt O60885); assay: Inhibition of BRD4 in human PBMC assessed as reduction in LPS-induced IL-6 secretion incubated for 18 to 24 hrs by MSD assay
[2] = target: T1, Bromodomain-containing protein 4; assay: Inhibition of BRD4 in human whole blood assessed as reduction in LPS-induced IL-6 secretion preincubated for 30 mins followed by LPS stimulation and measured after 24 hrs by MSD assay; assay type: tissue-based
Cytochrome P450 2C19 = Cytochrome P450 2C19 (Homo sapiens, UniProt P33261); assay: Inhibition of recombinant human CYP2C19 expressed in Escherichia coli using BMC as probe substrate incubated for 15 to 60 mins by fluorometric assay; assay type: ADME
Procedure, shortened: (§1)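 Recombinant human CYPs coexpressed with NADPH reductase in E. coli bactosomes (0.1 mg protein/mL); profluorescent substrates ER (1A2), BMC (2C19), MMC (2D6), VividGreen or VividRed (3A4).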

Cytochrome P450 2D6 = Cytochrome P450 2D6 (Homo sapiens, UniProt P10635); assay: Inhibition of recombinant human CYP2D6 expressed in Escherichia coli using MMC as probe substrate incubated for 15 to 60 mins by fluorometric assay; assay type: ADME; procedure, shortened: as §1
[3] = Total blood clearance in Wistar Han rat at 1 mg/kg/hr, iv measured upto 26 hrs by LC-MS/MS analysis relative to hepatic blood flow; assay type: ADME, organism-based; conditions: in vivo
[4] = Volume of distribution at steady state in Beagle dog at 1 mg/kg/hr, iv measured upto 28 hrs by LC-MS/MS analysis; assay type: ADME, organism-based, Canis lupus familiaris; conditions: in vivo, read-out: Vdss
[5] = Half life in Beagle dog at 1 mg/kg/hr, iv measured upto 28 hrs by LC-MS/MS analysis; assay type: ADME, organism-based, Canis lupus familiaris; conditions: in vivo
[6] = AUC(0 to t) in Beagle dog at 5 mg/kg, po measured upto 24 hrs by HPLC-MS/MS analysis; assay type: ADME, organism-based, Canis lupus familiaris; set-up: route oral, dose 5 mg/kg, time <=24; conditions: in vivo
Procedure, shortened: (§2)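 Oral suspension in 1% (w/v) hydroxypropylmethyl cellulose in water; male rats (n = 3) and male dogs (n = 4). AUC taken from 0 h to last quantifiable time point; Cmax is maximum observed plasma concentration; Tmax reported as median. Mean ± SD.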

[7] = Tmax in Wistar Han rat at 1 mg/kg, po measured upto 24 hrs by HPLC-MS/MS analysis; assay type: ADME, organism-based; conditions: in vivo; procedure, shortened: as §2
[8] = target: CREB-binding protein (Homo sapiens) (UniProt Q92793); assay: Binding affinity to CBP (unknown origin) assessed as change in melting temperature
[9] = target: T1, Bromodomain-containing protein 4; assay: Binding affinity to BRD4 (unknown origin) assessed as change in melting temperature
[10] = target: CREB-binding protein (Homo sapiens) (UniProt Q92793); assay: Binding affinity to CBP (unknown origin) by ITC assay
[11] = target: T1, Bromodomain-containing protein 4; assay: Binding affinity to BRD4 (unknown origin) by ITC assay
[12] = rat, hepatocytes, 2 h, 0.5 µM
[13] = human, hepatocytes, 2 h, 0.5 µM
[14] = Oral bioavailability in Wistar Han rat at 3 mg/kg measured upto 24 hrs by HPLC-MS/MS analysis; conditions: in vivo

CREB-binding protein (Homo sapiens), sequence (Q92793 2-2442 limits assumed): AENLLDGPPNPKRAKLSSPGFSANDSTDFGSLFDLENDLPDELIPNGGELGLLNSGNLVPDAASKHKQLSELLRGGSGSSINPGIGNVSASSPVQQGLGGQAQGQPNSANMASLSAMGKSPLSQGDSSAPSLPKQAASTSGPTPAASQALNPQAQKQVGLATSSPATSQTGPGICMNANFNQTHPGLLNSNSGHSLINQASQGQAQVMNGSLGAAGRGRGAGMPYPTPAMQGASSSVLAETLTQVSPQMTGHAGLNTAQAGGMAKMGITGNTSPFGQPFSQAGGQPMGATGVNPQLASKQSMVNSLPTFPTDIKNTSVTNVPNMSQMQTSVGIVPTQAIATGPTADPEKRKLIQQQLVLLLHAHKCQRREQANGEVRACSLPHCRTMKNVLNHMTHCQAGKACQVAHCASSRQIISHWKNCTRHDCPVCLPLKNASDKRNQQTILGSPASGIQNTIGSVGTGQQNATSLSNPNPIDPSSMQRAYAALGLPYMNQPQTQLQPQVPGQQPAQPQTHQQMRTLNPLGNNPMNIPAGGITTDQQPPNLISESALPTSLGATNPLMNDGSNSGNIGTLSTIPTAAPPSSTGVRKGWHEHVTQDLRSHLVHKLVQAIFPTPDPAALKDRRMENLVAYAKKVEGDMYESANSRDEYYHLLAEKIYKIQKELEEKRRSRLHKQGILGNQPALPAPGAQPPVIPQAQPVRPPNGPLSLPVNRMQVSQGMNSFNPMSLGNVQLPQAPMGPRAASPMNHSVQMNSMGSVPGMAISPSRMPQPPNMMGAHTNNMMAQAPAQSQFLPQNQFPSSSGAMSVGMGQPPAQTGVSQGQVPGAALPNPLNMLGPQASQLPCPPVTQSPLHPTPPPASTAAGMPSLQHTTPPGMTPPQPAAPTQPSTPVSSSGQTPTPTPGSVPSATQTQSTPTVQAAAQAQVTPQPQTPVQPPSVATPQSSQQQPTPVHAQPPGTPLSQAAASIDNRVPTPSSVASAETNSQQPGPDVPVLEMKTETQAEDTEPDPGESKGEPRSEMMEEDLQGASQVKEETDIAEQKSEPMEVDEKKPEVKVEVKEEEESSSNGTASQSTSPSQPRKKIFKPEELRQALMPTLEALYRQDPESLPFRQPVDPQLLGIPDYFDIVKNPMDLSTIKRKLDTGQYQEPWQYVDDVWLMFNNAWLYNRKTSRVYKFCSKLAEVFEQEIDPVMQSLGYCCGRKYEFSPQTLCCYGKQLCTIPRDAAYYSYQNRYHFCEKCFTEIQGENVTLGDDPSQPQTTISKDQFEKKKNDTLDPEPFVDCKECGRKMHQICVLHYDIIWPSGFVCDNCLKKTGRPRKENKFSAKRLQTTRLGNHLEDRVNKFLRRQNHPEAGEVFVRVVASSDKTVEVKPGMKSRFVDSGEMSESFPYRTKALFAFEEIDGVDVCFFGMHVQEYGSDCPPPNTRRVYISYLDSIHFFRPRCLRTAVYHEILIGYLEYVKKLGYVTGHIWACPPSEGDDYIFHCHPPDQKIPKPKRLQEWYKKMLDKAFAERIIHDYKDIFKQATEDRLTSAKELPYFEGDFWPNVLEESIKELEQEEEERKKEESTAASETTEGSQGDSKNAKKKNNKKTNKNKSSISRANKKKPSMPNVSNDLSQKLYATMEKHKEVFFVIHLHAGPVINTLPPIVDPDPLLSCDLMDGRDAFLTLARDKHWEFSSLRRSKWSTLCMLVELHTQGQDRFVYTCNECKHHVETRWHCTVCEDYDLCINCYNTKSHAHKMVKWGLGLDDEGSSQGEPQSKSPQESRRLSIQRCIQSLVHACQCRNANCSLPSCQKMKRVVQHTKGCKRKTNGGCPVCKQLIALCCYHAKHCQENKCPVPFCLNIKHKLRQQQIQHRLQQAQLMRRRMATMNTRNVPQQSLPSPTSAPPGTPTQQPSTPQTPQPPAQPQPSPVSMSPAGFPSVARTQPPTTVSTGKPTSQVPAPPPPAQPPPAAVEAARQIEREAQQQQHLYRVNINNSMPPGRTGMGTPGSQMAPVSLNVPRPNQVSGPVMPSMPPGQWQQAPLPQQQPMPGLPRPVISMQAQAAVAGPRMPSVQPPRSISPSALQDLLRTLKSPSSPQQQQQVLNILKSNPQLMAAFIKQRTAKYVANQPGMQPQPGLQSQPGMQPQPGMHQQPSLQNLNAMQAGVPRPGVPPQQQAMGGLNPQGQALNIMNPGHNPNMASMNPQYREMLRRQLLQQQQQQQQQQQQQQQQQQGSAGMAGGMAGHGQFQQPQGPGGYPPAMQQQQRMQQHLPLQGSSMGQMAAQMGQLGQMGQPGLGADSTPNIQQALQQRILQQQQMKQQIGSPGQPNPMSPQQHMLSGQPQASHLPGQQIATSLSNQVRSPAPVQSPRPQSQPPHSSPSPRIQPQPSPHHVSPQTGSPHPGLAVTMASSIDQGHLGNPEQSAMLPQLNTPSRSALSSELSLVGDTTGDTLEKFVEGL
Cytochrome P450 2C19, sequence (P33261 whole entry): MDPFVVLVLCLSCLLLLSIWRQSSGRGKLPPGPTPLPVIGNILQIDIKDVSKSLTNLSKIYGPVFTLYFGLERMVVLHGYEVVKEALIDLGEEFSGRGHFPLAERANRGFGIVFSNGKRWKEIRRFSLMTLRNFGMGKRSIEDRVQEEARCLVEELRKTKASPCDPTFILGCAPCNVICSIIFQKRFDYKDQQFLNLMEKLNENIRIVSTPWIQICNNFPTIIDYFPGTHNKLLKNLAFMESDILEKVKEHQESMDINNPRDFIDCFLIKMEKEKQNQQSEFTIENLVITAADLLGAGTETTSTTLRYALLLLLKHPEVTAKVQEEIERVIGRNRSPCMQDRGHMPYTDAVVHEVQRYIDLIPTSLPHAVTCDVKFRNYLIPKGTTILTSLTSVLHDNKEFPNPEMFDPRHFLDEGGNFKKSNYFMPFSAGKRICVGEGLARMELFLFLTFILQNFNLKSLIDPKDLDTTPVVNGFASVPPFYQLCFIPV
Cytochrome P450 2D6, sequence (P10635 whole entry): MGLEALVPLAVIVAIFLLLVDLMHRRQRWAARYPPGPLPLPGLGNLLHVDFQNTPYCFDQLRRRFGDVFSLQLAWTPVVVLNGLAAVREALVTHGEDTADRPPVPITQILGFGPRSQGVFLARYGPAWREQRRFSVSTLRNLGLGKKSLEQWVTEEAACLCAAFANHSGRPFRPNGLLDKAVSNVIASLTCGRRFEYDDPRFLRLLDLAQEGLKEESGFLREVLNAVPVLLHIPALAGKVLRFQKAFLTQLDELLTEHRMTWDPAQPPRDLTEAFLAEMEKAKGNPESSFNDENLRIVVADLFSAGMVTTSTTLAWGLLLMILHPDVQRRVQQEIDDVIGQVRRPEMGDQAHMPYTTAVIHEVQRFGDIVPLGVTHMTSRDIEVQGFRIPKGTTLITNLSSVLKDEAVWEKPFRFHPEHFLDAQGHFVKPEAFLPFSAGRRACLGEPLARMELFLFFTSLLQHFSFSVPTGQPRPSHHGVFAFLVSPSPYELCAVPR

SMILES: COC[C@@H](C)n1c(C2CCOCC2)nc2cnc3cc(-c4c(C)noc4C)c(OC)cc3c21
- IC50 [1]: 100 nM
- IC50 [2]: 316 nM
- IC50 (Cytochrome P450 2C19): > 50 µM
- IC50 (Cytochrome P450 2D6): > 50 µM
- CLH [3]: 22%
- Vd [4]: 3.1 L/kg
- half-life [5]: 108 min
- AUCt [6]: 367 ng·h/mL
- Tmax [7]: 1 h
- ΔTm [8]: 3.4 °C
- ΔTm [9]: 9.9 °C
- Activity [10]: 1730 nM
- Activity [11]: 47.5 nM
- CLint [12]: < 0.86 mL/min/g liver
- CLint [13]: < 0.86 mL/min/g liver
- bioavailability [14]: 74%
